Assay results taken from ChEMBL document CHEMBL1125106, “1-(Thienylalkyl)imidazole-2(3H)-thiones as potent competitive inhibitors of dopamine beta-hydroxylase” (J Med Chem, 1990).

Assays:
[1] = biological target: T1, Dopamine beta-hydroxylase (Bos taurus, UniProt P15101); assay: Inhibitory activity against bovine adrenal dopamine beta-hydroxylase (DBH)
T1 sequence (P15101 whole entry): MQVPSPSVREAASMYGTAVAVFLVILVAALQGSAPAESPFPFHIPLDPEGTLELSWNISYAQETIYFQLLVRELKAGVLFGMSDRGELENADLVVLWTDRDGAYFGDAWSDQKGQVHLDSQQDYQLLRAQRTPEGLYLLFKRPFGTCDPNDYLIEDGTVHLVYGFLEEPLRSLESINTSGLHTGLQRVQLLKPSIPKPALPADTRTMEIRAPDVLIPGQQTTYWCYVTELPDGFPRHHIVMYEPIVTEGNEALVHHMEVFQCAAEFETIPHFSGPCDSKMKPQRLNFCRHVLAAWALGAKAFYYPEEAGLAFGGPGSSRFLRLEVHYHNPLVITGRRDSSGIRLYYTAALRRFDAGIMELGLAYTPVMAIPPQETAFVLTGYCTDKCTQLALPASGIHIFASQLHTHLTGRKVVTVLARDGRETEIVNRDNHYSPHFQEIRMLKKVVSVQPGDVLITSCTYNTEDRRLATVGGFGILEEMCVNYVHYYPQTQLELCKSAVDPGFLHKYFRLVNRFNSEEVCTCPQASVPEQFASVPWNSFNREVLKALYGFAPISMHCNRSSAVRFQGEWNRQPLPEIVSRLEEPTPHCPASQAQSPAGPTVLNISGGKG
Summary of the method: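 Commercial bovine DBH, assayed by oxygen consumption on an oxygen electrode at 25.0 °C. Mixture contained 2 mM ascorbic acid, 10 mM sodium fumarate, catalase and 10 mM tyramine in 0.1 M sodium acetate pH 5.0. Rates corrected for nonenzymatic ascorbate oxidation. IC50 from duplicates in at least three separate experiments, mean ± SD.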

[2] = DBH (dopamine beta-hydroxylase) activity expressed as Ki value determined by degree to which compound inhibited conversion of tyramine to octopamine
Summary of the method: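 Bovine adrenal medulla DBH, purified in-house (sp act. 44 µmol/min/mg). Incubated at 37 °C, atmospheric pressure, in 0.2 M acetate pH 5.5 with 10 mM ascorbate, 20 mM fumarate, […] and 1300 units catalase. Octopamine formed from tyramine measured by reverse-phase HPLC with fluorescence detection (ex 275, em 315 nm). Six inhibitor and four substrate concentrations tested, DMSO ≤3% final, duplicates; Ki from Dixon analysis.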

[3] = Antihypertensive activity as ability to increase tissue DA/NE ratio of mesenteric artery 6 hr after oral administration in fasted SHR (spontaneous hypertensive rat) at the dose of 25 mg/kg (po); format: functional
Summary of the method: (§1)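 Male fasted SHR given compound orally as a suspension in 50% PEG 400 (0.4 mL/100 g), or vehicle alone. Killed 6 h after dosing. Mesenteric artery homogenized in 0.2 M HClO4 with DTT, EGTA and DHBA internal standard. Catecholamines adsorbed on alumina, eluted with 0.1 M H3PO4, and DA and NE quantified by reverse-phase HPLC. Ratio reported as mean ± SD and compared with vehicle by 2-tailed t test.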

Rattus norvegicus [4] = assay: Mean arterial blood pressure was determined in SHR (spontaneous hypertensive rat) with control at a peroral dose of 50 mg/kg; format: functional; conditions: route oral
Summary of the method: (§2)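 Conscious SHR with a carotid catheter externalized at the nape, allowed about 48 h to recover from surgery. Dosed po at 09:00 with vehicle (50% PEG 400) or compound suspension, with treatments reversed the next day in a cross-over design. Mean arterial pressure recorded as 5 min averages and compared with vehicle by paired t test (mean ± SEM, p<0.05).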

Rattus norvegicus [5] = assay: Duration of activity of compound in SHR (spontaneous hypertensive rat) at the dose of 50 mg/kg (po); format: functional; summary of the method: as §2
Rattus norvegicus [6] = assay: Mean arterial blood pressure was determined in SHR (spontaneous hypertensive rat) with administration at peroral dose of 50 mg/kg; format: functional; conditions: route oral; summary of the method: as §2
Rattus norvegicus [7] = assay: Mean arterial blood pressure was determined in SHR (spontaneous hypertensive rat) with administration at peroral dose of 25 mg/kg; format: functional; conditions: route oral; summary of the method: as §2
[8] = Antihypertensive activity was determined by its ability to increase DA/NE ratio of mesenteric artery 6 hr after oral administration in fasted SHR (spontaneous hypertensive rat) at the dose of 100 mg/kg (po); format: functional; summary of the method: as §1
Rattus norvegicus [9] = assay: Mean arterial blood pressure was determined in SHR (spontaneous hypertensive rat) with administration at the dose of 100 mg/kg (po); format: functional; summary of the method: as §2
Rattus norvegicus [10] = assay: Mean arterial blood pressure was determined in SHR (spontaneous hypertensive rat) with control at a peroral dose of 25 mg/kg; format: functional; conditions: route oral; summary of the method: as §2
Rattus norvegicus [11] = assay: Duration of activity of compound in SHR (spontaneous hypertensive rat) at the dose of 100 mg/kg (po); format: functional; summary of the method: as §2
Rattus norvegicus [12] = assay: Duration of activity of compound in SHR (spontaneous hypertensive rat) at the dose of 25 mg/kg (po); format: functional; summary of the method: as §2
Rattus norvegicus [13] = assay: Mean arterial blood pressure was determined in SHR (spontaneous hypertensive rat) with control at a peroral dose of 100 mg/kg; format: functional; conditions: route oral; summary of the method: as §2
[14] = Antihypertensive activity determined as ability to increase tissue DA/NE ratio of mesenteric artery 6 hr after oral administration in fasted SHR (spontaneous hypertensive rat); format: functional; summary of the method: as §1
[15] = Antihypertensive activity was determined by its ability to increase DA/NE ratio of mesenteric artery 6 hr after oral administration in fasted SHR at the dose of 50 mg/kg (po); format: functional; summary of the method: as §1

S=c1[nH]ccn1Cc1ccco1 gave an IC50 [1] of 6.3 µM.
Sc1nccn1CCc1ccsc1 showed an IC50 [1] of 0.13 µM and a Ki [2] of 0.025 µM.
Sc1nccn1CCCc1cccs1 showed an IC50 [1] of 1.9 µM and a Ki [2] of 0.48 µM.
Compound Fc1cc(F)cc(Cn2cc[nH]c2=S)c1 has an IC50 [1] of 0.21 µM and a Ki [2] of 0.06 µM.
With Sc1nccn1CCCCc1cccs1 the IC50 [1] was 3.6 µM and the Ki [2] was 1.4 µM.
With Fc1ccc(Cn2ccnc2S)s1 the IC50 [1] was 4.6 µM.
For Sc1nccn1Cc1cccs1, the IC50 [1] was 4.8 µM and the Ki [2] was 0.74 µM.
Compound Cc1ccc(CCn2ccnc2S)s1 has an IC50 [1] of 0.491 µM and a Ki [2] of 0.16 µM.
Sc1nccn1Cc1ccc(Cl)s1 showed an IC50 [1] of 1 µM.
For Sc1nccn1CCc1cccs1, the DA/NE ratio [3] was 0.214, the “Mean arterial blood pressure” value (Rattus norvegicus [4]) was 172 mmHg and the Duration (Rattus norvegicus [5]) was 8 h. For the same compound, the IC50 [1] was 0.114 µM, the “Mean arterial blood pressure” value (Rattus norvegicus [6]) was 137 mmHg and the “Mean arterial blood pressure” value (Rattus norvegicus [7]) was 137 mmHg. For the same compound, the Ki [2] was 0.0255 µM, the DA/NE ratio [8] was 0.333 and the “Mean arterial blood pressure” value (Rattus norvegicus [9]) was 126 mmHg. For the same compound, the “Mean arterial blood pressure” value (Rattus norvegicus [10]) was 148 mmHg, the Duration (Rattus norvegicus [11]) was 20 h and the Duration (Rattus norvegicus [12]) was <1 h. The “Mean arterial blood pressure” value (Rattus norvegicus [13]) was 170 mmHg, the DA/NE ratio [14] was 0.072 and the DA/NE ratio [15] was 0.269.
Work on Sc1nccn1Cc1ccsc1 yielded an IC50 [1] of 5.3 µM.
